This test relates to Plasmodium yoelii. The test is described as follows: NOVARTIS: Antimalarial liver stage activity measured as reduction in Plasmodium yoelii schizont area in HepG2-A16-CD81 cells by immuno-fluorescence, and median schizont size at 10uM compound concentration. The class given is functional, organism-based. The note with it: for pIC50: Plasmodium yoelii, HepG2-A16-CD81. The method in brief:
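Host and parasite nuclei stained with Hoechst 33342, parasites with αPyHSP70 antibody; 25 images per well by high-content imaging; median parasite (schizont) area measured by automated image analysis, ~50 schizonts per experiment, two or more independent experiments.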

Structures are written as SMILES. pIC50: −log10 of the molar value.

In the case of `Clc1ncnc2ncn(Cc3ccccc3)c12`, the Schizont size is reported as 220.34 um and the pIC50 was less than 5.00.
`O=[N+]([O-])c1ccc(N2CCCN(C(=S)Nc3ccc(F)cc3Br)CC2)nc1`: the Schizont size is given as 120.24 um and the pIC50 is 5.34.
For `CCOC(=O)c1c(CSc2ccccc2)oc2cc(CN(C)C)c(O)c(Cl)c12` the same measures were 188.08 um and 5.14.
For `COc1ccc(C(c2ccc(N(C)C)cc2)c2ccc(N(C)C)cc2)cc1` the same measures were 172.95 um and less than 5.00.
For `CCc1ccccc1NC(C)=O`, the Schizont size is recorded as 188.81 um and the pIC50 is less than 5.00.
For `O=C(O)Cn1cnc2nc3n(c2c1=O)CCC3` the same measures were 183.18 um and less than 6.11.
For `CCOC(=O)C1(CC)CC(C)(C(=O)C[n+]2cccc(Br)c2)OC1=O.[Br-]` (centres undefined) the same measures were 178.59 um and less than 5.00.
For `CCc1c(C#N)c(N)nc(SCC(=O)c2ccc(C)cc2)c1C#N` the same measures were 189.13 um and less than 5.00.
`CCN(c1ccccc1)S(=O)(=O)c1ccc(F)c(C(=O)Nc2c(C)cccc2C)c1`: the Schizont size is reported as 234.32 um and the pIC50 was less than 5.00.
For `CCCCOc1ccc(C2C3CCCC=C3C(C#N)=C(N)C2(C#N)C#N)cc1` (centres undefined) the same measures were 213.66 um and less than 5.00.
For `Cc1cccc(C)c1N(CC(=O)NCc1ccco1)S(C)(=O)=O` the same measures were 194.24 um and less than 5.00.
In turn, `CC(=O)N(C)C1=C(N2CCCC2)C(=O)c2ccccc2C1=O` gave a Schizont size of 123.79 um and a negative-log IC50 (pIC50) of 5.31.
`Cc1nc2ccccc2c(=O)n1-c1ccc([N+](=O)[O-])cc1` showed a Schizont size of 246.01 um and a negative-log IC50 (pIC50) of less than 5.00.
In the case of `O=C(O)c1c[nH]c2cc(N3CCCCCC3)c(F)cc2c1=O`, the Schizont size was found to be 224.51 um and the pIC50 was less than 5.00.
For `Cc1ccc(OCC(=O)Nc2cccc(-c3nc4ncccc4o3)c2)cc1C` the same measures were 160.01 um and less than 5.00.
In the case of `N#CCSc1nc2ccccc2c2nc(CCc3c[nH]c4ccccc34)nn12`, the Schizont size was determined as 221.17 um and the pIC50 was less than 5.00.
Compound `Cc1ccc(S(=O)(=O)Nc2nc3n(n2)C(c2ccccc2)C=C(c2ccccc2)N3)cc1` (centres undefined) had a Schizont size of 198.42 um and a pIC50 of less than 5.00.
For the compound `O=C(C1CC1)N1CCc2cc(Br)cc(S(=O)(=O)N3CCCC3)c21`, the Schizont size stood at 164.5 um and the pIC50 was less than 5.00.
In turn, `Cc1c(C#N)c2ccccc2n1CC(=O)Nc1ccc(Br)cc1` had a Schizont size of 158.02 um and a pIC50 of less than 5.00.
The compound `CCCCn1c(NN=C2C(=O)Nc3ccccc32)nc2c1c(=O)[nH]c(=O)n2C` had a Schizont size of 172.53 um and a pIC50 of less than 5.00.
For `Cn1cnnc1SCC(=O)Nc1ccccc1C(F)(F)F` the same measures were 204.16 um and less than 5.00.
For `O=C1Nc2ccccc2C12Nc1ccccc1-c1nc3ccccc3n12` (centres undefined) the same measures were 165.43 um and less than 5.00.
As for `COc1ccc(NC(=O)COc2ccccc2C(C)C)c(OC)c1`, the Schizont size was determined as 202.59 um and the pIC50 was less than 5.00.
`CCc1noc(C)c1C(=O)NCCN1Cc2ccccc2OC(c2ccsc2)C1` (centres undefined): the Schizont size was 227.75 um and the pIC50 was less than 5.00.
For `COc1ccc(C2CC(=O)C3=C(C2)NC(C)=C(C(=O)OC2CCCC2)C3c2ccc([N+](=O)[O-])cc2)cc1OC` (centres undefined) the same measures were 103.85 um and 5.41.
Compound `CC(C)(C)c1ccc(Oc2ccc(N3C(=O)C4CC=CCC4C3=O)cc2)cc1` (centres undefined) gave a Schizont size of 180.99 um and a pIC50 of less than 5.00.
`O=C(Nc1ccc(-c2nc3cc(NC(=O)c4cccc([N+](=O)[O-])c4)ccc3[nH]2)cc1)c1cccc([N+](=O)[O-])c1` gave a Schizont size of 101.45 um and a pIC50 of less than 6.03.
Take `COc1ccccc1Cc1nc2ccccc2nc1SCC(=O)Nc1cccc(C(F)(F)F)c1`: the Schizont size is reported as 187.88 um and the pIC50 was less than 5.00.
For `CCCC1(CCC)NC(=S)N(c2ccc(C)c(C)c2)N1` the same measures were 233.59 um and less than 5.00.
With `Nc1nonc1-n1nnc(C(=O)NN=Cc2ccc(F)c(Br)c2)c1-c1ccc([N+](=O)[O-])cc1`, the Schizont size was 246.12 um and the pIC50 is less than 5.00.
For `CCOC(=O)c1c(CNC)n(C)c2cc(Br)c(O)cc12.O=CO.O=CO` the same measures were 175.56 um and less than 5.00.
Take `COc1ccc2c(C)nc(Nc3nc(C)cc(-c4ccccc4)n3)nc2c1`: the Schizont size stood at 170.24 um and the pIC50 is 5.18.
For `COC(=O)c1cc(NC(=S)NC(=O)c2c(OC)cccc2OC)cc(C(=O)OC)c1` the same measures were 216.06 um and less than 5.00.
For `Cc1ccc(-c2cc(C(=O)OCC(=O)c3cccc([N+](=O)[O-])c3)c3cc(C)ccc3n2)cc1` the same measures were 180.05 um and less than 5.00.
For `CCN(CC)c1ccc(N=Cc2ccc(Sc3nc4ccccc4s3)o2)cc1` the same measures were 152.6 um and less than 5.00.
For `[Cl-].c1ccc(Cc2cc[n+](Cc3ccccc3)cc2)cc1`, the Schizont size came to 127.34 um and the pIC50 was 5.34.
For `Cc1c(Cl)cccc1N1C(=O)C2C3c4ccccc4C(c4ccccc43)C2C1=O` (centres undefined) the same measures were 158.75 um and less than 5.00.
Consider `O=C(Cc1cccs1)N1CCN(c2ccccn2)CC1`, for which the Schizont size is on record as 189.55 um and the pIC50 is less than 5.00.
In turn, `CCOc1ccc(NC(=O)C(C)Sc2nc3ccccc3[nH]2)cc1` (centres undefined) gave a Schizont size of 194.87 um and a pIC50 of less than 5.00.
On to `CCSc1ccc2ccccc2[n+]1CC.[I-]`, for which the Schizont size worked out at 209.06 um and the pIC50 is less than 5.00.
The compound `O=C(c1cc2nc(-c3ccccc3)cc(C(F)(F)F)n2n1)N1CCN(Cc2ccccc2)CC1` had a Schizont size of 148.94 um and a pIC50 of less than 5.00.
For `Cc1cccc(C(=O)NCc2nnc(S)n2-c2cccc(C(F)(F)F)c2)c1` the same measures were 210.73 um and less than 5.00.
On to `CCOc1ccc(N(C(=O)C2COc3ccccc3O2)C(C(=O)NC2CCCCC2)c2cn(C)nc2C)cc1` (centres undefined), for which the Schizont size turned out to be 191.42 um and the pIC50 was less than 5.00.
For `CCOC(=O)c1ccc(OCC2c3cc(OC)c(OC)cc3CCN2C(=O)c2ccc([N+](=O)[O-])cc2)cc1` (centres undefined) the same measures were 226.39 um and less than 5.00.
In turn, `N#CC1=C(N)Oc2c3c(c4ccccc4c2C1c1ccc(F)cc1)C(c1ccc(F)cc1)C(C#N)=C(N)O3` (centres undefined) had a Schizont size of 105.63 um and a pIC50 of 5.41.
On to `CCCCSCC(O)CN1CCCCC1` (centres undefined), for which the Schizont size was determined as 191.22 um and the pIC50 is less than 5.00.
Regarding `Cc1ccc(NC(=O)C2C3C=CC4(O3)C2C(=O)N(CCCN2CCOCC2)C4C(=O)NC2CCCC(C)C2C)cc1Cl.Cl` (centres undefined), the Schizont size was 196.54 um and the pIC50 was less than 5.00.

For the origin of these results see ChEMBL document CHEMBL1789904, “Imaging of Plasmodium liver stages to drive next-generation antimalarial drug discovery” (Science, 2011).
